In ChEMBL document CHEMBL3232808, “Synthesis, biological evaluation, and structure-activity relationships of potent noncovalent and nonpeptidic cruzain inhibitors as anti-Trypanosoma cruzi agents” (J Med Chem, 2014):

Tests used:
[1] = target: Cruzipain (Trypanosoma cruzi) (UniProt P25779); experiment: Inhibition of Trypanosoma cruzi cruzaine expressed in Escherichia coli SG13009 using Z-FR-AMC as substrate at 100 uM after 5 mins
[2] = target: T1, Cruzipain (Trypanosoma cruzi, UniProt P25779); experiment: Inhibition of Trypanosoma cruzi cruzaine expressed in Escherichia coli SG13009 using Z-FR-AMC as substrate after 5 mins
T1 sequence (P25779 whole entry): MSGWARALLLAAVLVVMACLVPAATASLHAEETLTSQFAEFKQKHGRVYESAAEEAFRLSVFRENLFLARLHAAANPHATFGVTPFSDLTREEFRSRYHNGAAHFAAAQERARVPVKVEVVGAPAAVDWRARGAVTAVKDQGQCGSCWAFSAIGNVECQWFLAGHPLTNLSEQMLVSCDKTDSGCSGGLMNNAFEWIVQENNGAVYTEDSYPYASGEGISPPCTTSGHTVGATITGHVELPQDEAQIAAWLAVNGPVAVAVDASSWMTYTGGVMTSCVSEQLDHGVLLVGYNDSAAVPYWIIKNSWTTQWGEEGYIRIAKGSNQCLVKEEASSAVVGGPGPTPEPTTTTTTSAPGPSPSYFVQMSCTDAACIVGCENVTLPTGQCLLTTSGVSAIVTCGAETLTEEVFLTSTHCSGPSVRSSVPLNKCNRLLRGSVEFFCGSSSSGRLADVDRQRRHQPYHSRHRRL

[3] = test system: Mus musculus; experiment: Acute toxicity in BALB/c mouse assessed as mortality incidence at 20, 30, 50 and 50 mg/kg, ip administered at 0, 2, 4, 6 hrs respectively and measured after 48 hrs post last dose; type: organism-based; design: dose 50 mg/kg, route intraperitoneal; conditions: in vivo
Summary of the method: (§1)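 One female BALB/c mouse (18–20 g) per compound. Stock diluted to 5 mg/mL in sterile distilled water, given ip as cumulative doses over 6 h (20, 30, 50, 50 mg/kg at 0, 2, 4, 6 h; total 150 mg/kg). Mice observed 48 h for acute toxicity signs (chill, thirst) or death, then euthanized.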

[4] = test system: Mus musculus; experiment: Acute toxicity in BALB/c mouse at 20, 30, 50 and 50 mg/kg, ip administered at 0, 2, 4, 6 hrs respectively and measured after last dose; type: organism-based; design: dose 50 mg/kg, route intraperitoneal; conditions: in vivo; summary of the method: as §1
[5] = test system: Trypanosoma cruzi; experiment: Antitrypanosomal activity against amastigote stage of lacZ expressing Trypanosoma cruzi Tulahuen after 72 hrs; type: functional, organism-based
Summary of the method: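 Human fibroblasts seeded 2×10^3/well in RPMI 1640 without phenol red, overnight; β-galactosidase-expressing trypomastigotes added 1.0×10^4/well. After 24 h, compounds (DMSO stocks diluted in medium) added in serial dilutions 300 to 0.4 μM, triplicate; 72 h incubation. CPRG with Nonidet P-40 (0.1% final) added, absorbance 570 nm; IC50 from curve fitting; benznidazole positive, untreated negative controls; ≥3 experiments.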

[6] = test system: Mus musculus; experiment: Acute toxicity in BALB/c mouse at 20, 30, 50 and 50 mg/kg, ip administered at 0, 2, 4, 6 hrs respectively and measured after 24 hrs post last dose; type: organism-based; design: dose 50 mg/kg, route intraperitoneal; conditions: in vivo
[7] = test system: Trypanosoma cruzi; experiment: Ratio of benznidazole IC50 to compound IC50 for amastigote stage of lacZ expressing Trypanosoma cruzi Tulahuen; type: functional
Summary of the method: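 Human fibroblasts (2×10^3/well) were seeded overnight in phenol-red-free RPMI 1640, then infected with β-galactosidase-expressing Tulahuen trypomastigotes (1.0×10^4/well). After 24 h, compounds (DMSO stocks) were added as serial dilutions from 300 to 0.4 μM, each in triplicate. After 72 h, CPRG with 0.1% Nonidet P-40 was added and A570 read. Benznidazole was run alongside as standard. IC50s are means of ≥3 experiments.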

[8] = target: T1, Cruzipain; experiment: Competitive inhibition of Trypanosoma cruzi cruzaine expressed in Escherichia coli SG13009 using Z-FR-AMC as substrate by Lineweaver-Burk plot analysis
Summary of the method: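 Mechanism study: eight Z-FR-AMC concentrations crossed with four inhibitor concentrations, each in triplicate, with 1.5 nM cruzain in 0.1 M sodium acetate pH 5.5, 5 mM DTT, 0.01% Triton X-100; 5 min initial rates; kinetic parameters obtained with an enzyme kinetics module.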

Sequence of Cruzipain (Trypanosoma cruzi) (P25779 123-467 limits assumed): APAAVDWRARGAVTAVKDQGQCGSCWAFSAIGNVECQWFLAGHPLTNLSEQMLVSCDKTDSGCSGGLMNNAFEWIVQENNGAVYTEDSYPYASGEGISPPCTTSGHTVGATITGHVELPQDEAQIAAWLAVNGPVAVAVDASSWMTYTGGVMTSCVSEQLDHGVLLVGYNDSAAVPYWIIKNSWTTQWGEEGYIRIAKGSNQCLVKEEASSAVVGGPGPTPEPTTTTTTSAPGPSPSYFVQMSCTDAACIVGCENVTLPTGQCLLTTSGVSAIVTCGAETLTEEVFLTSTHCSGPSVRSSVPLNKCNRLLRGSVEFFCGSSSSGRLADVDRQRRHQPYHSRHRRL

Row | SMILES | inhibition [1] | IC50 [2] | IC50 [5] | also measured
1 | Cc1ccccc1OCC(=O)NCCC(=O)O | 8% |  |  | 
2 | Cc1ccccc1OCC(=O)NCCc1nc2ccccc2[nH]1 | 88% | 4.1 µM | 2.8 µM | Activity [3]: Non-toxic; Activity [4]: Toxic; Activity [6]: Non-toxic
3 | CC(=O)n1c(CCNC(=O)COc2ccccc2[N+](=O)[O-])nc2ccccc21 | 47% |  |  | 
4 | Cc1ccccc1OCC(=O)NCCC(=O)Nc1ccccc1 | 4% |  |  | 
5 | Cc1cc(C)c(C#N)c(SCCNC(=O)COc2ccccc2C)n1 | 13% |  |  | 
6 | C=CCCn1c(CCNC(=O)COc2ccccc2Cl)nc2ccccc21 | 89% | 23.9 µM | 11.1 µM | 
7 | O=C(COc1ccccc1F)NCCc1nc2ccccc2[nH]1 | 92% | 5.3 µM | > 100 µM | Activity [3]: Non-toxic; Activity [4]: Toxic; Activity [6]: Non-toxic
8 | O=C(COc1ccccc1I)NCCc1nc2ccccc2[nH]1 | 96% | 1.6 µM | > 100 µM | Activity [3]: Toxic; Activity [4]: Toxic; Activity [6]: Non-toxic
9 | Cc1ccccc1OCC(=O)NCCc1nc2ccccc2o1 | 33% |  | 2.9 µM | 
10 | O=C(CSc1ccccc1)NCCc1nc2ccccc2[nH]1 | 66% | 38.4 µM | > 100 µM | Activity [3]: Non-toxic; Activity [4]: Toxic; Activity [6]: Non-toxic
11 | O=C(Cn1ccnc1[N+](=O)[O-])NCc1ccccc1 [BENZNIDAZOLE] |  |  | 4.8 µM | 
12 | O=C(COc1ccccc1[N+](=O)[O-])NCCc1nc2ccccc2[nH]1 | 93% | 13.2 µM | 7.9 µM | 
13 | O=C(CCOc1ccccc1)NCCc1nc2ccccc2[nH]1 | 25% |  |  | 
14 | O=C(CCc1ccccc1Br)NCCc1nc2ccccc2[nH]1 | 51% | 77.5 µM | 34.6 µM | 
15 | Cc1ccccc1OCC(=O)NCCC(=O)NCc1ccccc1 | 8% |  |  | 
16 | CC(=O)Nc1ccccc1OCC(=O)NCCc1nc2ccccc2[nH]1 | 25% |  |  | 
17 | O=C(COc1cccc(Br)c1)NCCc1nc2ccccc2[nH]1 | 96% | 0.8 µM | > 100 µM | Activity [3]: Non-toxic; Activity [4]: Toxic; Activity [6]: Non-toxic
18 | O=C(COc1ccc(Br)cc1)NCCc1nc2ccccc2[nH]1 | 96% | 2.7 µM | 6.7 µM | Activity [3]: Non-toxic; Activity [4]: Toxic; Activity [6]: Non-toxic
19 | Nc1ccccc1NC(=O)CCNC(=O)COc1ccccc1[N+](=O)[O-] | 4% |  |  | 
20 | O=C(COc1ccccc1Br)NCCN1CCCCC1 | 1% |  |  | 
21 | O=C(CCc1ccccc1Br)NCCN1CCCCC1 | 7% |  |  | 
22 | Cc1ccccc1OCCNCCc1nc2ccccc2[nH]1 | 8% |  |  | 
23 | Cc1ccccc1OCC(=O)NCCN1CCCCC1 | 3% |  |  | 
24 | Cc1ccccc1OCC(=O)NCCC(=O)Nc1ccccc1O | 2% |  |  | 
25 | N#Cc1ccccc1OCC(=O)NCCc1nc2ccccc2[nH]1 | 81% | 65.1 µM | 6.5 µM | Activity [3]: Non-toxic; Activity [4]: Toxic; Activity [6]: Non-toxic
26 | O=C(COc1ccccc1Cl)NCCc1cnc[nH]1 | 14% |  |  | 

Now from value to compound, other results behind:

Row | inhibition [1] | IC50 [2] | IC50 [5] | SMILES | also measured
27 | 89% | 0.8 µM | 1.6 µM | O=C(COc1ccccc1Br)NCCc1nc2ccccc2[nH]1 | Ratio IC50 [7]: 3
28 | 97% | 0.62 µM |  | Cc1ccc2[nH]c(CCNC(=O)COc3ccc4ccccc4c3Br)nc2c1 | 
29 | 84% | 9.9 µM | 5.3 µM | CC(=O)n1c(CCNC(=O)COc2ccc(Br)cc2)nc2ccccc21 | 
30 | 90% | 3 µM | 46.1 µM | O=C(COc1ccc2ccccc2c1)NCCc1nc2ccccc2[nH]1 | 
31 | 88% |  |  | O=C(COc1ccccc1)NCCc1nc2ccccc2[nH]1 | 
32 | 84% | 5.2 µM | > 100 µM | O=C(COc1cccc2ccccc12)NCCc1nc2ccccc2[nH]1 | 
33 | 43% |  |  | Nc1ccccc1OCC(=O)NCCc1nc2ccccc2[nH]1 | 
34 | 51% | 8.2 µM |  | O=C(COc1ccc2ccccc2c1O)NCCc1nc2ccccc2[nH]1 | 
35 | 92% | 0.21 µM | 16.2 µM | O=C(COc1ccc2ccccc2c1Br)NCCc1nc2ccccc2[nH]1 | Ki [8]: 0.082 µM
36 | 80% | 13.5 µM |  | O=Cc1c(OCC(=O)NCCc2nc3ccccc3[nH]2)ccc2ccccc12 | 
37 | 7% |  |  | O=C(COc1ccc2ccccc2c1)NCCc1cnc[nH]1 | 
38 | 90% | 0.6 µM |  | O=C(COc1ccc2ccccc2c1Br)NCCc1nc2cc(Cl)ccc2[nH]1 | 
39 | 92% | 3 µM | > 100 µM | O=C(COc1ccccc1Cl)NCCc1nc2ccccc2[nH]1 | 
40 | 5% |  |  | Cc1ccccc1OCC(=O)NCCc1c[nH]c2ccccc12 | 
41 | 2% |  |  | O=C(COc1ccc2ccccc2c1Br)NCCc1c[nH]c2ccccc12 | 
42 | 93% | 0.54 µM |  | COc1ccc2[nH]c(CCNC(=O)COc3ccc4ccccc4c3Br)nc2c1 | 
43 | 22% |  |  | O=C(COc1ccc2ccccc2c1)NCCc1nc2ccccc2o1 | 
44 | 80% | 12.7 µM |  | O=C(COc1ccc2ccccc2c1CO)NCCc1nc2ccccc2[nH]1 | 
45 | 14% |  |  | O=C(COc1ccc2ccccc2c1)NCCC(=O)Nc1ccccc1O | 
